Compound activity (PubChem)
CHOP UPR activ – apoptotic UPR (CHOP) activation. CHO-CHOP luciferase reporter, luminescence; percent of tunicamycin response over DMSO baseline. activation, % at 10 µM. hit rate 0.34% among 330,000. AID 449763;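 active = at 10 µM dose, activation of 40% or more, normalized to positive control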
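Test system: CHO CHOP reporter cells. Input: 500 CHO-CHOP cells per well. Medium: F12 with 10% FBS. Technique: luciferase luminescence. Measure: percent activation relative to tunicamycin control. Dosing: 10 µM compound, 0.5% DMSO. Timing: 16-18 h cell attachment, then 6 h compound exposure, 37 °C.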
CHOP inhibitor – blocks CHOP induction under ER stress | hit rate 3.8% among 220,000 | CHO-K1 CHOP-promoter luciferase, tunicamycin-induced, 15-18 h | inhibition, % at 10 µM | AID 2732;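 active = compounds that reduced the stress-induced luciferase reporter signal by more than about 70% of percent inhibition, limit read from the data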
Lmaj promast – reduces viability of Leishmania major promastigotes; resazurin fluorescence viability; inhibition, % at 10 µM; hit rate 9% among 200,000; AID 1063; in the data active = inhibition above about 50%;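 note: promastigotes grown with compound for 44 hours at 28 °C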
XBP1 UPR activ – adaptive UPR (XBP1) activation. AID 463104. hit rate 0.33% among 330,000. CHO-XBP1 luciferase reporter, IRE1-XBP1 UPR activation, luminescence; percent of tunicamycin response, DMSO as zero. activation, % at 20 µM;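 active = versus positive control, 20 µM dose yields 30% or more activation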
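Assay system: IRE1-XBP1 luciferase reporter CHO line. Input: 1000 cells/well. Buffer or medium: F12 with 10% serum. Doses: 20 µM, 1% DMSO. Times: overnight seeding at 37 °C, 6 h compound treatment at 37 °C. Technique: Steady-Glo luciferase glow luminescence, 10 min after reagent addition.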
T cruzi inh – T. cruzi replication inhibition. T. cruzi beta-gal in NIH3T3, luminescence, 90 h. hit rate 1.4% among 300,000. inhibition, % (concentration not given with the values);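 active = mean inhibition across valid replicates above about 55%, limit read from the data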;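 note: signal also drops with host cell toxicity which is not excluded here; higher percent means less beta-gal luminescence so fewer parasites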
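Test system: β-gal T. cruzi (Tulahuen C4) inside NIH/3T3 cells / Quantity: 5,000 cells/well / Measured by: luminescence from GalScreen with 0.05% NP40, read after 60 min / Medium: DMEM plus 2% FBS / Measure: parasite load inhibition, % / Reagent: Tulahuen C4 trypomastigotes, 5000/well / Schedule: co-culture of at least 90 h after 3 h attachment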
Dynein transport – blocks dynein driven cargo transport along microtubules; 3617.4 mouse cells, GR-EGFP nuclear translocation imaging; test concentration mostly 20 µM; stimulated with dexamethasone, 1 µM; stronger effect = lower value; z-score, hits read low; hit rate 0.47% among 220,000; AID 1381;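 active = plate z-score of nuclear minus cytoplasmic receptor signal below a set negative limit, without overly bright fluorescence or cell loss, cut at about -3.5 in these data, passing the limit was not always enough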;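 note: z-score of nuclear minus cytoplasmic ring GR-EGFP intensity difference per well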
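Buffer or medium – tet-free medium with charcoal-stripped serum · Signal – automated 10x imaging of fixed Hoechst-stained cells · Also added – dexamethasone agonist, 1.0 µM final, for 30 min · Incubation – induction 48 h, compound 1 h, agonist 30 min · Read-out – GR-EGFP nuclear translocation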
Lmaj promast 1uM – inhibitors of Leishmania major promastigote growth, repeat at 1 uM. L. major promastigote growth, resazurin fluorescence, 48 h. AID 1258. inhibition, % at 1 µM. hit rate 13% among 1,100. shares compounds with Lmaj promast;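 active = inhibition above about 50% in both repeat tests, limit read from the data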
Of the large screens only hits and unclear results are named; the others gave an inactive call (follow-up assays come after a bar, where shown); ! = repeats disagree. This is one part of a sample in which hits are shown more often than they occur.

COc1ccc(NC(=O)c2sccc2SCc2cccc(C(F)(F)F)c2)cc1	Lmaj promast 100, T cruzi inh 69 | Lmaj promast 1uM inactive
O=c1c2ccccc2nc2c3ccccc3c(NCCN3CCOCC3)nn12	Lmaj promast 100 | Lmaj promast 1uM inactive
Cc1cc(OCCN2CCC(Cc3ccccc3)CC2)ccc1[N+](=O)[O-]	none (no result: CHOP inhibitor, Lmaj promast, Dynein transport)
CNCCCC12CCC(c3ccccc31)c1ccccc12	Lmaj promast 97 | Lmaj promast 1uM inactive
COC(=O)c1ccc(CSc2nnnn2Cc2ccccc2)cc1	Lmaj promast 97 | Lmaj promast 1uM inactive
CN(C)S(=O)(=O)c1cccc(-c2cn3cc(Cl)ccc3n2)c1	Lmaj promast 99 (no result: T cruzi inh) | Lmaj promast 1uM inactive
CC1CC(C)(C)CC2(C1)NC(=O)N(CC(=O)Nc1cc([N+](=O)[O-])ccc1F)C2=O (stereo unspecified)	none (no result: CHOP inhibitor, Lmaj promast, T cruzi inh, Dynein transport)
COc1ccc(S(=O)(=O)Nc2ccc(C)cc2)cc1N(C)S(=O)(=O)c1ccc(Cl)cc1	Lmaj promast 99 | Lmaj promast 1uM inactive
COc1ccc(CCNC(=O)Cc2c(Cl)cccc2Cl)cc1	none
CCCCN(CCO)c1ncnc2sc(-c3ccccc3)cc12	none (no result: CHOP inhibitor, Lmaj promast, Dynein transport)
Fc1cccc(NC(=S)NCc2ccc(Cl)cc2)c1	Lmaj promast 70 | Lmaj promast 1uM inactive
Cc1cc(C)n2nc3nc4c(cc3c2n1)CCCC4	Lmaj promast 72 | Lmaj promast 1uM inactive
Cc1nc2c(-c3ccc(Cl)cc3)c(C)[nH]n2c(=O)c1Cc1ccccc1	Lmaj promast 99, T cruzi inh 63 | Lmaj promast 1uM inactive
COc1cc(CNCc2cccs2)ccc1OCc1ccccc1	Lmaj promast 99 | Lmaj promast 1uM 92
CCOC(=O)N1CCN(C(=O)c2ccc(CSc3ccc(Cl)cc3)cc2)CC1	none
O=C(O)Cn1c(-c2ccccc2)cc2ccccc21	none (no result: CHOP inhibitor, Lmaj promast, Dynein transport)
C=CCN(CC=C)C(=O)C(=O)c1cc(C)n(-c2ccc([N+](=O)[O-])cc2)c1C	Lmaj promast 98 (no result: T cruzi inh) | Lmaj promast 1uM inactive
O=C(O)CCC(=O)Nc1ccc(N2CCCCCC2)cc1	Lmaj promast 97 | Lmaj promast 1uM 94
Cc1ccc(S(=O)(=O)N2CCN(C(=O)CN3C(=O)NC4(CCCC4)C3=O)CC2)c(C)c1	none (no result: CHOP inhibitor, Lmaj promast, Dynein transport)
CC(NC(=O)c1cc2cc(F)ccc2[nH]1)c1ccccc1 (stereo unspecified)	none (no result: CHOP inhibitor, Lmaj promast, Dynein transport)
CCCc1cc(=O)[nH]c(SCC(=O)N(C)C2CCCCC2)n1	none (no result: CHOP inhibitor, Lmaj promast, T cruzi inh, Dynein transport)
CCOC(=O)c1ccc(N2C(=O)c3n[nH]c(-c4ccco4)c3C2c2cccc([N+](=O)[O-])c2)cc1 (stereo unspecified)	CHOP inhibitor 71, Lmaj promast 96 | Lmaj promast 1uM inactive
Nc1c(-c2ccccc2)c(CN2CCOCC2)nn1-c1ccc(C(=O)O)cc1	Lmaj promast 66 | Lmaj promast 1uM inactive
CCC(C)(C)C1CCc2[nH]nc(C(=O)NCCCNC(=O)OC(C)(C)C)c2C1 (stereo unspecified)	none (no result: CHOP inhibitor, Lmaj promast, T cruzi inh, Dynein transport)
COC(=O)c1ccc(NC(=O)Cn2c(-c3nonc3N)nc3ccccc32)cc1	none
CCCCCCCSc1nsc(N)n1	Lmaj promast 69 | Lmaj promast 1uM inactive
Cc1ccc(NC(=O)c2ccc(Br)o2)cc1S(=O)(=O)N(C)C	Lmaj promast 60 | Lmaj promast 1uM inactive
COc1ccc(Nc2nc(N)nc(CN3CCOCC3)n2)cc1	none
c1ccc(N2CCN(c3ccccc3)C2c2cccs2)cc1	Lmaj promast 94 | Lmaj promast 1uM inactive
COc1ccc(-[n+]2c(C)cc(/C=C3\Sc4ccccc4N3C)cc2C)cc1	CHOP inhibitor 92, Lmaj promast 101 | Lmaj promast 1uM 101
CCC(C(=O)NCCc1ccccc1OC)n1nc(C)c2c(C)n(-c3ccccc3)nc2c1=O (stereo unspecified)	none (no result: CHOP inhibitor, Lmaj promast, Dynein transport)
CN1c2ccccc2C(C)(C)C12C=Nc1c(cc(N3CCOCC3)c3ccccc13)O2 (stereo unspecified)	none
Cc1ccc(CN=C2Nc3ccccc3CS2)cc1	Lmaj promast 86 | Lmaj promast 1uM inactive
O=C(N/N=C/c1ccc(C(F)(F)F)cc1)c1ccncc1	none (no result: CHOP inhibitor, Lmaj promast, Dynein transport)
O=c1c2ccccc2nc(COc2ccccc2)n1/N=C/c1cc([N+](=O)[O-])ccc1O	none
CCOc1ccc(NC(=O)Nc2ccccc2SC)cc1	none
Cc1ccc(N/N=C/c2c(O)cc(C)oc2=O)cc1	Lmaj promast 87 | Lmaj promast 1uM inactive
Cc1cc(Br)ccc1OCCN1CC(C)OC(C)C1 (stereo unspecified)	none
CCN(CC)CCOC(=O)C12CC3CC(CC(C3)C1)C2	Lmaj promast 97 | Lmaj promast 1uM inactive
CN(CC(=O)Nc1cccc(F)c1)C(=O)c1ccccc1Sc1ccccc1C#N	none (no result: CHOP inhibitor, Lmaj promast, T cruzi inh, Dynein transport)
CCC(/C=C1\Sc2ccc(OC)cc2N1CCO)=C\c1sc2ccc(OC)cc2[n+]1CCO	Lmaj promast 100 (no result: T cruzi inh) | Lmaj promast 1uM 100
Cc1noc(C)c1S(=O)(=O)Nc1ccc2c(c1)CC(=O)N([C@H](C)CO)C[C@H](C)[C@@H](CN(C)CC1CC1)O2	none (no result: CHOP inhibitor, Lmaj promast, T cruzi inh, Dynein transport)
CC1=CCC(/C=N\Nc2nnc3c(n2)[nH]c2ccccc23)CC1 (stereo unspecified)	Lmaj promast 52 | Lmaj promast 1uM inactive
Cc1nc(S/C(=C/c2ccc(OCc3ccc(C(=O)O)cc3)cc2)C(=O)O)n[nH]1	none
COc1ccc(CN2CCC(CNC(=O)NC3CCCCC3)CC2)cc1	Lmaj promast 90 | Lmaj promast 1uM inactive
N#CCCN(C(=O)COC(=O)CCN=C1NS(=O)(=O)c2ccccc21)c1ccc(F)cc1	none (no result: CHOP inhibitor, Lmaj promast, Dynein transport)
COc1ccc(-n2c(C)cc(C(=O)CSc3nn4c(=O)c(C(C)(C)C)nnc4s3)c2C)cc1	Lmaj promast 64 | Lmaj promast 1uM inactive
CCN(CC)Cc1c(NC(=O)c2ccccc2)sc(C)c1C	none
O=C(CSc1nc2ccccc2[nH]1)Nc1nc(-c2cccc(Br)c2)cs1	none
CC(C)(C)NC(=O)C(c1ccc(F)cc1)N(Cc1ccco1)C(=O)c1csnn1 (stereo unspecified)	none
Cc1cccc(N2CCN(C(=O)C3CCC(=O)N(Cc4ccccc4F)C3)CC2)c1C (stereo unspecified)	none (no result: CHOP inhibitor, Lmaj promast, Dynein transport)
Cc1sc2ncnc(N3CCN(Cc4ccccc4)CC3)c2c1-c1ccccc1	none (no result: CHOP inhibitor, Lmaj promast, Dynein transport)
O=C(O)CC1S/C(=N/N=C/C=C/c2ccccc2)NC1=O (stereo unspecified)	Lmaj promast 53! | Lmaj promast 1uM inactive
O=C(O)CCc1nc2cc(C(F)(F)F)ccc2n(Cc2ccccc2)c1=O	none (no result: CHOP inhibitor, Lmaj promast, Dynein transport)
Cc1nnc(N/N=C/c2ccc([N+](=O)[O-])cc2)n1N	none
CN1CCN(S(=O)(=O)c2ccc(NC(=S)NC(=O)c3ccc(Cl)cc3)cc2)CC1	Lmaj promast 85 (no result: CHOP UPR activ, XBP1 UPR activ, T cruzi inh) | Lmaj promast 1uM inactive
